The values below come from ChEMBL document CHEMBL1126176, “Synthetic modification of a novel microbial ionophore: exploration of anticoccidial structure-activity relationships” (J Med Chem, 1992).

For assay [1], the species on record is Gallus gallus. Description: Minimum concentration of the compound(ppm) in feed which provides control of Eimeria tenella lesions equivalent to noninfected, nonmedicated birds. Type of assay: functional. The essentials:
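Drug is given continuously in feed to E. tenella-infected birds from 1 day before infection. Birds are killed 6 days after infection and lesions are scored. The value is the lowest feed level (ppm) giving lesion control equal to noninfected, nonmedicated birds.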

The species named for assay [2] is Gallus gallus. Description: In vitro concentration of compound to inhibit growth of Eimeria tenella by 50% […]. Type of assay: functional, organism-based. The essentials: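 E. tenella grown in vitro with drug. Growth is compared with nonmedicated controls. The value is the drug concentration (ppm) that inhibits growth by 50%.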

Where only a bound is given, the exact number is not on record here.

In the case of `C=CCC(C(=O)[O-])[C@@]1(O)O[C@@H]([C@H](C)[C@H]2O[C@@]3(CC[C@@](C)([C@H]4CC[C@@](C)([C@@H]5O[C@@H]([C@H]6O[C@](C)(O)[C@H](C)C[C@@H]6C)C[C@@H]5O[C@H]5CC[C@H](OC)[C@@H](C)O5)O4)O3)C[C@H](O)[C@H]2C)[C@H](OC)[C@@H](O[C@H]2CC[C@H](OC)[C@@H](C)O2)[C@@H]1C.[Na+]` (stereo partly drawn), in the assay listed under Gallus gallus [1], the MEC is given as 60 p.p.m. In the assay listed under Gallus gallus [2], this molecule had an IC50 of 0.01 p.p.m.

`CO[C@@H]1[C@@H](O)[C@H](C)[C@@](O)(CC(=O)[O-])O[C@H]1[C@H](C)[C@H]1O[C@@]2(CC[C@@](C)([C@H]3CC[C@@](C)([C@@H]4O[C@@H]([C@H]5O[C@](C)(O)[C@H](C)C[C@@H]5C)C[C@@H]4O)O3)O2)C[C@H](O)[C@H]1C.[Na+]`: in the assay filed under Gallus gallus [1], the MEC is given as more than 50 p.p.m. This molecule yielded an IC50 in the assay listed under Gallus gallus [2] of more than 1 p.p.m.

Regarding `CO[C@@H]1[C@@H](O[C@H]2CC[C@H](OC)[C@@H](C)O2)[C@H](C)[C@@](O)(CC(=O)[O-])O[C@H]1[C@H](C)[C@H]1O[C@@]2(CC[C@@](C)([C@H]3CC[C@@](C)([C@@H]4O[C@@H]([C@H]5O[C@](C)(OC)[C@H](C)C[C@@H]5C)C[C@@H]4O[C@H]4CC[C@H](OC)[C@@H](C)O4)O3)O2)C[C@H](O)[C@H]1C.[Na+]`, in the assay filed under Gallus gallus [1], the MEC turned out to be 50 p.p.m. Further, the IC50 in the assay filed under Gallus gallus [2] is given as 0.02 p.p.m.

Take `CO[C@@H]1[C@@H](O[C@H]2CC[C@H](OC)[C@@H](C)O2)[C@H](C)[C@@](O)(C(C)C(=O)[O-])O[C@H]1[C@H](C)[C@H]1O[C@@]2(CC[C@@](C)([C@H]3CC[C@@](C)([C@@H]4O[C@@H]([C@H]5O[C@](C)(O)[C@H](C)C[C@@H]5C)C[C@@H]4O[C@H]4CC[C@H](OC)[C@@H](C)O4)O3)O2)C[C@H](O)[C@H]1C.[Na+]` (stereo partly drawn): the MEC in the assay filed under Gallus gallus [1] came to 7.5 p.p.m. Moreover, the IC50 in the assay listed under Gallus gallus [2] was found to be 0.03 p.p.m.

Turning to `CO[C@@H]1[C@@H](O[C@H]2CC[C@H](OC)[C@@H](C)O2)[C@H](C)[C@@](O)(CC(=O)[O-])O[C@H]1[C@H](C)[C@H]1O[C@@]2(CC[C@@](C)([C@H]3CC[C@@](C)([C@@H]4O[C@@H]([C@H]5O[C@](C)(O)[C@H](C)C[C@@H]5C)C[C@@H]4O[C@H]4CC[C@H](OC)[C@@H](C)O4)O3)O2)C[C@H](O)[C@H]1C.[Na+]` [IONOPHORE], the MEC in the assay listed under Gallus gallus [1] is 15 p.p.m. In addition, in the assay filed under Gallus gallus [2], the IC50 is listed as 0.03 p.p.m.

In the case of `CO[C@@H]1[C@@H](O[C@H]2CC[C@H](OC)[C@@H](C)O2)[C@H](C)[C@@](O)(CC(=O)[O-])O[C@H]1[C@H](C)[C@H]1O[C@@]2(CC[C@@](C)([C@H]3CC[C@@](C)([C@@H]4O[C@@H]([C@@H](O)[C@@H](C)C[C@@H](C)[C@@H](C)O)C[C@@H]4O[C@H]4CC[C@H](OC)[C@@H](C)O4)O3)O2)C[C@H](O)[C@H]1C.[Na+]`, in the assay filed under Gallus gallus [1], the MEC was 80 p.p.m. The same molecule yielded an IC50 in the assay filed under Gallus gallus [2] of 0.05 p.p.m.

Regarding `CO[C@@H]1[C@@H](O)[C@H](C)[C@@](O)(CC(=O)[O-])O[C@H]1[C@H](C)[C@H]1O[C@@]2(CC[C@@](C)([C@H]3CC[C@@](C)([C@@H]4O[C@@H]([C@H]5O[C@](C)(O)[C@H](C)C[C@@H]5C)C[C@@H]4O[C@H]4CC[C@H](OC)[C@@H](C)O4)O3)O2)C[C@H](O)[C@H]1C.[Na+]` [SEMDURAMICIN SODIUM], the MEC in the assay filed under Gallus gallus [1] came out at 25 p.p.m. Besides, in the assay listed under Gallus gallus [2], the IC50 is on record as 0.03 p.p.m.

Take `CO[C@@H]1[C@@H](O[C@H]2CC[C@H](OC)[C@@H](C)O2)[C@H](C)[C@@](O)(CC(=O)[O-])O[C@H]1[C@H](C)[C@H]1O[C@@]2(CC[C@@](C)([C@H]3CC[C@@](C)([C@@H]4O[C@@H]([C@@H](O)[C@@H](C)C[C@@H](C)C(C)(C)O)C[C@@H]4O[C@H]4CC[C@H](OC)[C@@H](C)O4)O3)O2)C[C@H](O)[C@H]1C.[Na+]`: in the assay filed under Gallus gallus [1], the MEC is on record as more than 120 p.p.m. Moreover, in the assay listed under Gallus gallus [2], the IC50 is 0.03 p.p.m.

As to `CCCC(C(=O)[O-])[C@@]1(O)O[C@@H]([C@H](C)[C@H]2O[C@@]3(CC[C@@](C)([C@H]4CC[C@@](C)([C@@H]5O[C@@H]([C@H]6O[C@](C)(O)[C@H](C)C[C@@H]6C)C[C@@H]5O[C@H]5CC[C@H](OC)[C@@H](C)O5)O4)O3)C[C@H](O)[C@H]2C)[C@H](OC)[C@@H](O[C@H]2CC[C@H](OC)[C@@H](C)O2)[C@@H]1C.[Na+]` (stereo partly drawn), the MEC in the assay filed under Gallus gallus [1] was 60 p.p.m. Moreover, the IC50 in the assay filed under Gallus gallus [2] was 0.01 p.p.m.

Turning to `CCC(C(=O)[O-])[C@@]1(O)O[C@@H]([C@H](C)[C@H]2O[C@@]3(CC[C@@](C)([C@H]4CC[C@@](C)([C@@H]5O[C@@H]([C@H]6O[C@](C)(O)[C@H](C)C[C@@H]6C)C[C@@H]5O[C@H]5CC[C@H](OC)[C@@H](C)O5)O4)O3)C[C@H](O)[C@H]2C)[C@H](OC)[C@@H](O[C@H]2CC[C@H](OC)[C@@H](C)O2)[C@@H]1C.[Na+]` (stereo partly drawn), in the assay filed under Gallus gallus [1], the MEC turned out to be 30 p.p.m.

Consider `C#CCC(C(=O)[O-])[C@@]1(O)O[C@@H]([C@H](C)[C@H]2O[C@@]3(CC[C@@](C)([C@H]4CC[C@@](C)([C@@H]5O[C@@H]([C@H]6O[C@](C)(O)[C@H](C)C[C@@H]6C)C[C@@H]5O[C@H]5CC[C@H](OC)[C@@H](C)O5)O4)O3)C[C@H](O)[C@H]2C)[C@H](OC)[C@@H](O[C@H]2CC[C@H](OC)[C@@H](C)O2)[C@@H]1C.[Na+]` (stereo in doubt; 2e), for which the MEC in the assay listed under Gallus gallus [1] is recorded as more than 60 p.p.m.

Regarding `CO[C@@H]1[C@@H](O[C@H]2CC[C@H](OC)[C@@H](C)O2)[C@H](C)[C@](CC(=O)[O-])(OC)O[C@H]1[C@H](C)[C@H]1O[C@@]2(CC[C@@](C)([C@H]3CC[C@@](C)([C@@H]4O[C@@H]([C@H]5O[C@](C)(O)[C@H](C)C[C@@H]5C)C[C@@H]4O[C@H]4CC[C@H](OC)[C@@H](C)O4)O3)O2)C[C@H](O)[C@H]1C.[Na+]`, the MEC in the assay listed under Gallus gallus [1] was found to be 120 p.p.m.

With `C#CCC(C(=O)[O-])[C@@]1(O)O[C@@H]([C@H](C)[C@H]2O[C@@]3(CC[C@@](C)([C@H]4CC[C@@](C)([C@@H]5O[C@@H]([C@H]6O[C@](C)(O)[C@H](C)C[C@@H]6C)C[C@@H]5O[C@H]5CC[C@H](OC)[C@@H](C)O5)O4)O3)C[C@H](O)[C@H]2C)[C@H](OC)[C@@H](O[C@H]2CC[C@H](OC)[C@@H](C)O2)[C@@H]1C.[Na+]` (stereo in doubt; 2f), in the assay filed under Gallus gallus [1], the MEC is recorded as 60 p.p.m. Further, the IC50 in the assay filed under Gallus gallus [2] is 0.01 p.p.m.
